According to the RNAGym collection of RNA variant scans (doi:10.1038/nmeth.2970):

B1: NELF-E aptamer (parent)
chain: CCCAACGACUGCCGAGCGAGAUUACGCUUGAGCGCCCCACUGAGGAUGCCCACGGGCGAUUGGGGCACGG

Variants of: B1
Assay: HiTS-RAP
Conditions: with NELF-E (Drosophila)
Method in brief: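 Kd came from weighted Hill fits to the first binding curve, with intensities normalised to sequencing intensity and averaged per sequence, keeping only fits whose variance was below 1,000,000. That curve was imaged on an Illumina GAIIx flowcell, where sequenced aptamer DNA templates with a T7 promoter and ter site had been transcribed in situ by T7 RNA polymerase and halted by GST-Tus (30 minutes, 37°C). Before each image, clusters equilibrated for 30 minutes at room temperature with NELF-E-mOrange at 0.064 to 1000 nM in HEPES binding buffer.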
In the case of CCCAACGACUGCCGAGCGAGAGUACGCCUGAGCGCCCCACUGAGGAUGCCCACGGGCGAUUGGGGCACGG, the Kd is reported as 8.17 nM.
CCCAACGACUGCCGAGCGAGAGUACGCAUGAGCGCCCCACUGAGGAUGCCCACGGGCGAUUGGGGCACGG gave a Kd of 5.81 nM.
For CCCAACGACUGCCGAGCGAGAGUACGCGUGAGCGCCCCACUGAGGAUGCCCACGGGCGAUUGGGGCACGG, the Kd was 6.89 nM.
With CCCAACGACUGCCGAGCGAGAUGACGUUUGAGCGCCCCACUGAGGAUGCCCACGGGCGAUUGGGGCACGG the Kd was 4.59 nM.
In the case of CCCAACGACUGCCGAGCGAGAGUACGCUUGAGCGCCCCACUGAUGAUGCCCACGGGCGAUUGGGGCACGG, the Kd is reported as 17.2 nM.
CCCAACGACUGCCGAGCGAGAGUACGCUUGAGCGCCCCACUGAAGAUGCCCACGGGCGAUUGGGGCACGG was tested, and the Kd was 17.5 nM.
Variant CCCAACGACUGCCGAGCGAGAGUACGCUUGAGCGCCCCACUGAGGAUGCCCACGGGCGACUGGGGCACGG has a Kd of 10.8 nM.
For CCCAACGACUGCCGAGCGAGAGUACGCUUGAGCGCCCCACUGAGGAUGCCCACGGGCGAAUGGGGCACGG, the Kd was 9.43 nM.
CCCAACGACUGCCGAGCGAGAGUACGCUUGAGCGCCCCACUGAGGAUGCCCACGGGCGAGUGGGGCACGG gave a Kd of 7.18 nM.
CCCAACGACUGCCGAGCGAGAGUACGCUUGAGCGCCCCACUGAGAAUGCCCACGGGCGAUUGGGGCACGG gave a Kd of 74.7 nM.
CCCAACGACUGCCGAGCGAGAGUACGCUUGAGCGCCCCACUGAGUAUGCCCACGGGCGAUUGGGGCACGG was tested, and the Kd was 7.63 nM.
CCCAACGACUGCCGAGCGAGAUGACGCUUGAGCGCCCCACUGUGGAUGCCCACGGGCGAUUGGGGCACGG gave a Kd of 85.7 nM.
CCCAACGACUGCCGAGCGAGAUGACGCUUGAGCGCCCCACUGGGGAUGCCCACGGGCGAUUGGGGCACGG gave a Kd of 25.1 nM.
In the case of CCCAACGACUGCCGAGCGAGAGAACGCUUGAGCGCCCCACUGAGGAUGCCCACGGGCGAUUGGGGCACGG, the Kd is reported as 6.19 nM.
With CCCAACGACUGCCGAGCGAGAGCACGCUUGAGCGCCCCACUGAGGAUGCCCACGGGCGAUUGGGGCACGG the Kd was 4.62 nM.
CCCAACGACUGCCGAGCGAGAGGACGCUUGAGCGCCCCACUGAGGAUGCCCACGGGCGAUUGGGGCACGG showed a Kd of 6.17 nM.
CCCAACGACUGCCGAGCGAGAUGACGCUUGAGCGCCCCUCUGAGGAUGCCCACGGGCGAUUGGGGCACGG was tested, and the Kd was 24.8 nM.
Work on CCCAACGACUGCCGAGCGAGAUGACGCUUGAGCGCCCCGCUGAGGAUGCCCACGGGCGAUUGGGGCACGG yielded a Kd of 8.65 nM.
CCCAACGACUGCCGAGCGAGAUGACGCUUGAGCGGCCCACUGAGGAUGCCCACGGGCGAUUGGGGCACGG was tested, and the Kd was 7.07 nM.
CCCAACGACUGCCGAGCGAGAUGACGCUUGAGCGCCCCACUGAGGUUGCCCACGGGCGAUUGGGGCACGG was tested, and the Kd was 69.3 nM.
Variant CCCAACGACUGCCGAGCGAGAUGACGCUUGAGCGCCCCACUGAGGGUGCCCACGGGCGAUUGGGGCACGG has a Kd of 59.5 nM.
CCCAACGACUGCCGAGCGAGAGUACGCUUGAGCGCCCCACCGAGGAUGCCCACGGGCGAUUGGGGCACGG gave a Kd of 74.5 nM.
Variant CCCAACGACUGCCGAGCGAGAGUACGCUUGAGCGCCCCACAGAGGAUGCCCACGGGCGAUUGGGGCACGG has a Kd of 81.8 nM.
Variant CCCAACGACUGCCGAGCGAGAGUACGCUUGAGCGCCCCACGGAGGAUGCCCACGGGCGAUUGGGGCACGG has a Kd of 5.36 nM.
Work on CCCAACGACUGCCGAGCGAGAUAACGCUGGAGCGCCCCACUGAGGAUGCCCACGGGCGAUUGGGGCACGG yielded a Kd of 5.75 nM.
Work on CCCAACGACUGCCGAGCGAGAGUACGCUUGAGCGCCCCACUGAGGAUGCCCACGGGCUAUUGGGGCACGG yielded a Kd of 10.5 nM.
Variant CCCAACGACUGCCGAGCGAGAGUACGCUUGAGCGCCCCACUGAGGAUGCCCACGGGCGAUAGGGGCACGG has a Kd of 29.9 nM.
With CCCAACGACUGCCGAGCGAGAGUACGCUUGAGCGCCCCACUGAGGAUGCCCACGGGCGAUGGGGGCACGG the Kd was 9.56 nM.
Variant CCCAACGACUGCCGAGCGAGAUGAGGCUUGAGCGCCCCACUGAGGAUGCCCACGGGCGAUUGGGGCACGG has a Kd of 5.84 nM.
CCCAACGACUGCCGAGCGAGAUGAUGCUUGAGCGCCCCACUGAGGAUGCCCACGGGCGAUUGGGGCACGG showed a Kd of 5.73 nM.
With CCCAACGACUGCCGAGCGAGAGUACGCUUGAGCGCCCCACUGAGGAUGCCCACAGGCGAUUGGGGCACGG the Kd was 12.1 nM.
CCCAACGACUGCCGAGCGAGAGUACGCUUGAGCGCCCCACUGAGGAUGCCCACUGGCGAUUGGGGCACGG showed a Kd of 7.13 nM.
CCCAACGACUGCCGAGCGAGAGUACGCUUGAGCGCCCCACUGAGGAGGCCCACGGGCGAUUGGGGCACGG gave a Kd of 7.29 nM.
With CCCAACGACUGCCGAGCGAGAGUACGCUUGAGCGCCCCACUGAGGAAGCCCACGGGCGAUUGGGGCACGG the Kd was 11.3 nM.
For CCCAACGACUGCCGAGCGAGAUGACGCUUGAGGGCCCCACUGAGGAUGCCCACGGGCGAUUGGGGCACGG, the Kd was 8.04 nM.
CCCAACGACUGCCGAGCGAGAUGACGCUUGAGUGCCCCACUGAGGAUGCCCACGGGCGAUUGGGGCACGG gave a Kd of 6.01 nM.
CCCAACGACUGCCGAGCGAGAUGACGCUUGAGAGCCCCACUGAGGAUGCCCACGGGCGAUUGGGGCACGG showed a Kd of 5.51 nM.
CCCAACGACUGCCGAGCGAGAGUACGCUUGAGCGCCCCACUGAGGAUGCCCACGGGCGAUUGGCGCACGG was tested, and the Kd was 6.91 nM.
For CCCAACGACUGCCGAGCGAGAGUACGCUUGAGCGCCCCACUGAGGAUGCCCACGGGCGAUUGGUGCACGG, the Kd was 6.37 nM.
Variant CCCAACGACUGCCGAGCGAGAGUACGCUUGAGCGCCCCACUGAGGAUGCCCACGGGCGAUUGGAGCACGG has a Kd of 8.7 nM.
CCCAACGACUGCCGAGCGAGAGUACGCUUGAGCGCCCCACUGAGGAUACCCACGGGCGAUUGGGGCACGG gave a Kd of 9.21 nM.
CCCAACGACUGCCGAGCGAGAGUACGCUUGAGCGCCCCACUGAGGAUUCCCACGGGCGAUUGGGGCACGG showed a Kd of 9.66 nM.
Work on CCCAACGACUGCCGAGCGAGAGUACGCUUGAGCGCCCCACUAAGGAUGCCCACGGGCGAUUGGGGCACGG yielded a Kd of 49.8 nM.
With CCCAACGACUGCCGAGCGAGAGUACGCUUGAGCGCCCCACUGAGGAUGCCCACGGUCGAUUGGGGCACGG the Kd was 5.99 nM.
For CCCAACGACUGCCGAGCGAGAGUACGCUUGAGCGCCCCACUGAGGAUGCCCACGGACGAUUGGGGCACGG, the Kd was 8.77 nM.
CCCAACGACUGCCGAGCGAGAUCACGCUGGAGCGCCCCACUGAGGAUGCCCACGGGCGAUUGGGGCACGG showed a Kd of 4.34 nM.
Variant CCCAACGACUGCCGAGCGAGAGUACGCUGGAGCGCCCCACUGAGGAUGCCCACGGGCGAUUGGGGCACGG has a Kd of 5.4 nM.
CCCAACGACUGCCGAGCGAGAGUACGCUAGAGCGCCCCACUGAGGAUGCCCACGGGCGAUUGGGGCACGG showed a Kd of 5.82 nM.
CCCAACGACUGCCGAGCGAGAGUACGCUCGAGCGCCCCACUGAGGAUGCCCACGGGCGAUUGGGGCACGG showed a Kd of 5.92 nM.
CCCAACGACUGCCGAGCGAGAUGACGCUUGAGCGCCCCACUGAGGAUGCCCACGGGCGAUUGGGGCGCGG showed a Kd of 6.23 nM.
With CCCAACGACUGCCGAGCGAGAUGACGCUUGAGCGCCCCACUGAGGAUGCCCACGGGCGAUUGGGGCCCGG the Kd was 4.59 nM.
Work on CCCAACGACUGCCGAGCGAGAUGACGCUUGAGCGCCCCACUGAGGAUGCCCACGGGCGAUUGGGGCUCGG yielded a Kd of 7.58 nM.
In the case of CCCAACGACUGCCGAGCGAGAUGACGCUUGAGCGCCCCACUGAGGAUGCCCACGGGCGGUUGGGGCACGG, the Kd is reported as 57.5 nM.
With CCCAACGACUGCCGAGCGAGAUGACGCUUGGGCGCCCCACUGAGGAUGCCCACGGGCGAUUGGGGCACGG the Kd was 6.72 nM.
CCCAACGACUGCCGAGCGAGAUGACGCUUGUGCGCCCCACUGAGGAUGCCCACGGGCGAUUGGGGCACGG showed a Kd of 6.53 nM.
Work on CCCAACGACUGCCGAGCGAGAUCACGCUUGAGCGCCCCACUGAGGAUGCCCACGGGCGAUUGGGGCACGG yielded a Kd of 4.16 nM.
Work on CCCAACGACUGCCGAGCGAGAUGACGCUUGAGCGCCCCACUGAGGAUGCCCACGGGCGAUUGGGGCACGG yielded a Kd of 4.99 nM.
CCCAACGACUGCCGAGCGAGAUAACGCUUGAGCGCCCCACUGAGGAUGCCCACGGGCGAUUGGGGCACGG was tested, and the Kd was 5.15 nM.
CCCAACGACUGCCGAGCGAGAUGACGCUUGAGCGCCCCACUGAGGAUGCCCGCGGGCGAUUGGGGCACGG gave a Kd of 4.37 nM.
CCCAACGACUGCCGAGCGAGAUGACGCUUGAGCGCCCCACUGAGGAUGCCCUCGGGCGAUUGGGGCACGG was tested, and the Kd was 17.6 nM.
CCCAACGACUGCCGAGCGAGAGUACGCUUGAGCGCCCCACUGAGGAUGCCCACGGGCGAUUGGGACACGG showed a Kd of 5.12 nM.
CCCAACGACUGCCGAGCGAGAGUACGCUUGAGCGCCCCACUGAGGAUGCCCACGGGCGAUUGGGUCACGG gave a Kd of 6.22 nM.
Variant CCCAACGACUGCCGAGCGAGAGUACGCUUGAGCGCCCCACUGAGGAUGCCCACGGGCGAUUGGGCCACGG has a Kd of 13.4 nM.
CCCAACGACUGCCGAGCGAGAUCGCGCUUGAGCGCCCCACUGAGGAUGCCCACGGGCGAUUGGGGCACGG was tested, and the Kd was 5.24 nM.
For CCCAACGACUGCCGAGCGAGAGUACGCUUGAGCGCCCCACUGAGGAUGCCCACGAGCGAUUGGGGCACGG, the Kd was 8.23 nM.
With CCCAACGACUGCCGAGCGAGAGUACGCUUGAGCGCCCCACUGAGGAUGCCCACGCGCGAUUGGGGCACGG the Kd was 7.26 nM.
CCCAACGACUGCCGAGCGAGAGUACGCUUGAGCGCCCCACUGAGGAUGCCCACGUGCGAUUGGGGCACGG gave a Kd of 7.97 nM.
In the case of CCCAACGACUGCCGAGCGAGAGUACGCUUGAGCGCCCCACUGAGGAUGCCCACGGGCGAUUUGGGCACGG, the Kd is reported as 10.4 nM.
Work on CCCAACGACUGCCGAGCGAGAGUACGCUUGAGCGCCCCACUGAGGAUGCCCACGGGCGAUUAGGGCACGG yielded a Kd of 18.2 nM.
Variant CCCAACGACUGCCGAGCGAGAGUACGCUUGAGCUCCCCACUGAGGAUGCCCACGGGCGAUUGGGGCACGG has a Kd of 5.88 nM.
CCCAACGACUGCCGAGCGAGAGUACGCUUGAGCACCCCACUGAGGAUGCCCACGGGCGAUUGGGGCACGG was tested, and the Kd was 8.31 nM.
Work on CCCAACGACUGCCGAGCGAGAUAGCGCUUGAGCGCCCCACUGAGGAUGCCCACGGGCGAUUGGGGCACGG yielded a Kd of 6.07 nM.
Work on CCCAACGACUGCCGAGCGAGAUGGCGCUUGAGCGCCCCACUGAGGAUGCCCACGGGCGAUUGGGGCACGG yielded a Kd of 5.97 nM.
For CCCAACGACUGCCGAGCGAGAUGUCGCUUGAGCGCCCCACUGAGGAUGCCCACGGGCGAUUGGGGCACGG, the Kd was 6.08 nM.
With CCCAACGACUGCCGAGCGAGAGUACGCUUGAGCGCCCCACUGAGGAUGCCCACGGGCGAUUGCGGCACGG the Kd was 39.6 nM.
CCCAACGACUGCCGAGCGAGAGUACGCUUGAGCGCCCCACUGAGGAUGCCCACGGGCGAUUGUGGCACGG was tested, and the Kd was 14 nM.
CCCAACGACUGCCGAGCGAGAGUACGCUUGAGCGCCCCACUGAGGAUGCCCACGGGCGAUUGAGGCACGG showed a Kd of 14.9 nM.
